Laboratory results from ChEMBL document CHEMBL1177856, “Synthesis and cytotoxic activity of fluorinated analogues of Goniothalamus lactones. Impact of fluorine on oxidative processes” (Eur J Med Chem, 2010).

How the values were obtained:
KB [1] = test: Cytotoxicity against human KB cells after 24 hrs; format: functional, cell-based
How it was run: (§1)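 Cell growth inhibition assay on human cancer lines KB, MCF-7, HT29, HepG2 and A549. IC50 is defined as the concentration that inhibits cell growth by 50%.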

MCF7 [2] = test: Cytotoxicity against human MCF7 cells after 24 hrs; format: functional, cell-based; details: MCF7, 24 h; how it was run: as §1
HT-29 [3] = test: Cytotoxicity against human HT-29 cells after 24 hrs; format: functional, cell-based; details: HT-29, 24 h; how it was run: as §1
HepG2 [4] = test: Cytotoxicity against human HepG2 cells after 24 hrs; format: functional, cell-based; details: HepG2, 24 h; how it was run: as §1
A549 [5] = test: Cytotoxicity against human A549 cells after 24 hrs; format: functional, cell-based; details: A549, 24 h; how it was run: as §1
KB [6] = test: Cytotoxicity against human KB cells after 24 hrs
A549 [7] = test: Cytotoxicity against human A549 cells after 24 hrs; details: A549, 24 h
MCF7 [8] = test: Cytotoxicity against human MCF7 cells after 24 hrs; details: MCF7, 24 h
HepG2 [9] = test: Cytotoxicity against human HepG2 cells after 24 hrs; details: HepG2, 24 h
HT-29 [10] = test: Cytotoxicity against human HT-29 cells after 24 hrs; details: HT-29, 24 h
P388 = test: Cytotoxicity against mouse P388 cells; format: functional, cell-based
WEHI-164 = test: Cytotoxicity against mouse WEHI164 cells; format: functional, cell-based
[11] = Cytotoxicity against human Hep3B cells; format: functional, cell-based, Hep 3B2
MDA-MB-231 = test: Cytotoxicity against human MDA-MB-231 cells; format: functional, cell-based

O=C1C=C[C@H](O)[C@H]([C@H](O)[C@H](OC(=O)/C=C/C(F)(F)F)c2ccccc2)O1
IC50 (KB [1]): 1.4 µM
IC50 (MCF7 [2]): 1.6 µM
IC50 (HT-29 [3]): 4.5 µM
IC50 (HepG2 [4]): 1.8 µM
IC50 (A549 [5]): 3 µM

O=C1C=CCC(/C=C/C(F)(F)F)O1 (racemic)
IC50 (KB [6]): > 10 µM
IC50 (A549 [7]): > 10 µM
IC50 (MCF7 [8]): > 10 µM
IC50 (HepG2 [9]): > 10 µM
IC50 (HT-29 [10]): > 10 µM

O=C1C=CCC(/C=C/c2ccccc2)O1 (racemic)
IC50 (KB [1]): 3 µM
IC50 (MCF7 [2]): 3.5 µM
IC50 (HT-29 [3]): 10.1 µM
IC50 (HepG2 [4]): 2.4 µM
IC50 (A549 [5]): 9.1 µM
IC50 (P388): 3.8 µM
IC50 (WEHI-164): 8.5 µM
IC50 [11]: 5.4 µM
IC50 (MDA-MB-231): 5.4 µM

O=C1C=CC[C@H](/C=C/c2ccccc2)O1 [GONIOTHALAMIN]
IC50 (MCF7 [2]): 4.5 µM
IC50 (HepG2 [4]): 1.6 µM
IC50 (P388): 3.8 µM
IC50 (WEHI-164): 8.5 µM
IC50 [11]: 5.4 µM
IC50 (MDA-MB-231): 5.4 µM

O=C1C=C[C@H](O)[C@H]([C@H](O)[C@H](OC(=O)/C=C/c2ccccc2)c2ccccc2)O1 [HOWIINOL A]
IC50 (KB [1]): 0.9 µM
IC50 (MCF7 [2]): 1.1 µM
IC50 (HT-29 [3]): 2.6 µM
IC50 (HepG2 [4]): 1.6 µM
IC50 (A549 [5]): 1.5 µM
